# Data reported in ChEMBL document CHEMBL4373680, “Small antibacterial molecules highly active against drug-resistant Staphylococcus aureus” (Medchemcomm, 2019).
# Calls of active or inactive are those of the source. The calls are words filed in the database; no cut-off is given here.
# Assays:
# Pseudomonas aeruginosa = assay: Antibacterial activity against Pseudomonas aeruginosa MTCC 424 after 24 hrs by tecan plate reader analysis; assay type: functional
# Outline: (§1)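 Broth microdilution MIC. Glycerol stocks grown on MacConkey agar 24 h at 37 °C, then a single colony in nutrient broth 6 h to mid-log (~10⁸ CFU/mL). Cells diluted to 10⁵ CFU/mL in Mueller Hinton broth and added to two-fold compound dilutions. Incubated 24 h at 37 °C, OD600 read. Triplicate wells, experiment run twice.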
# Acinetobacter baumannii = assay: Antibacterial activity against Acinetobacter baumannii MTCC 1425 after 24 hrs by tecan plate reader analysis; assay type: functional; outline: as §1
# Escherichia coli = assay: Antibacterial activity against Escherichia coli MTCC 443 after 24 hrs by tecan plate reader analysis; assay type: functional; outline: as §1
# Klebsiella pneumoniae = assay: Antibacterial activity against Klebsiella pneumoniae ATCC 700603 after 24 hrs by tecan plate reader analysis; assay type: functional; outline: as §1
# [1] = Hemolytic activity in human erythrocytes after 1 hr; assay type: ADME, cell-based, Erythrocyte
# Outline: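 Heparinized donor blood. Erythrocytes washed three times in PBS and resuspended to 5 vol%, then mixed 3:1 with compound serially diluted in water. Incubated 1 h at 37 °C and centrifuged. Supernatant A540 read; % hemolysis relative to water and 0.1 vol% Triton-X controls.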
# Staphylococcus aureus [2] = assay: Antibacterial activity against methicillin-resistant Staphylococcus aureus ATCC 33591 after 24 hrs by tecan plate reader analysis; assay type: functional; conditions: ATCC 33591, 24 h
# Outline: (§2)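 Colony grown 24 h on NB agar at 37 °C, then 6 h in nutrient broth to mid-log (10⁸ CFU/mL by drop plating), diluted to 10⁵ CFU/mL in Mueller Hinton broth; added 9:1 to two-fold serial compound dilutions in MHB. Incubated 24 h, 37 °C; OD600 read. Triplicate per concentration, experiment run twice; MIC taken from the range of triplicate OD values.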
# Staphylococcus aureus [3] = assay: Antibacterial activity against vancomycin-resistant Staphylococcus aureus clinical isolate 4 after 24 hrs by tecan plate reader analysis; assay type: functional; conditions: clinical isolate 4, 24 h; outline: as §2
# Staphylococcus aureus [4] = assay: Bactericidal activity against metabolically inactive stationary phase methicillin-resistant Staphylococcus aureus R3545 assessed as reduction in bacterial colony formation at 32 ug/ml incubated for 6 hrs followed by plating on agar plate for 24 hrs by visual counting analysis; assay type: functional, organism-based
# Staphylococcus aureus [5] = assay: Antibiofilm activity against Staphylococcus aureus R3545 assessed as reduction in biofilm biomass at 32 ug/ml incubated for 24 hrs followed by plating on agar plate for 24 hrs by crystal violet staining assay relative to control; assay type: functional; conditions: R3545, 24 h
# Outline: (§3)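 Biofilms grown 24 h static at 37 °C on coverslips (10⁵ CFU/mL in nutrient broth, 1% glucose, 1% NaCl) and treated 24 h, then PBS-washed, air-dried 10–15 min, stained with 0.1% w/v crystal violet 5–10 min, washed, dye recovered in 95% ethanol; OD 522 nm read. Run twice, mean with standard deviation.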
# Staphylococcus aureus [6] = assay: Antibiofilm activity against Staphylococcus aureus ATCC 33591 assessed as reduction in biofilm biomass at 32 ug/ml incubated for 24 hrs followed by plating on agar plate for 24 hrs by crystal violet staining assay relative to control; assay type: functional; conditions: ATCC 33591, 24 h; outline: as §3
# Staphylococcus aureus [7] = assay: Antibacterial activity against vancomycin-resistant Staphylococcus aureus clinical isolate 1 after 24 hrs by tecan plate reader analysis; assay type: functional; conditions: clinical isolate 1, 24 h; outline: as §2
# Staphylococcus aureus [8] = assay: Bactericidal activity against metabolically inactive stationary phase methicillin-resistant Staphylococcus aureus ATCC 33591 assessed as reduction in bacterial colony formation at 32 ug/ml incubated for 6 hrs followed by plating on agar plate for 24 hrs by visual counting analysis; assay type: functional, organism-based
# Staphylococcus aureus [9] = assay: Antibacterial activity against methicillin-resistant Staphylococcus aureus R3890 clinical isolate after 24 hrs by tecan plate reader analysis; assay type: functional; conditions: R3890, 24 h; outline: as §2
# Staphylococcus aureus [10] = assay: Antibacterial activity against methicillin-resistant Staphylococcus aureus R3889 clinical isolate after 24 hrs by tecan plate reader analysis; assay type: functional; conditions: R3889, 24 h; outline: as §2
# Staphylococcus aureus [11] = assay: Antibacterial activity against methicillin-resistant Staphylococcus aureus R3545 clinical isolate after 24 hrs by tecan plate reader analysis; assay type: functional; conditions: R3545, 24 h; outline: as §2
# [12] = Selectivity index, ratio of HC50 for human erythrocytes to MIC for Escherichia coli MTCC 443; assay type: toxicity; conditions: read-out: Selectivity Index
# [13] = Klebsiella pneumoniae, 700603, 24 h
Compound,"MIC (Pseudomonas aeruginosa; MTCC 424, 24 h)",HC50 at 1 h [1],"MIC (Acinetobacter baumannii; MTCC 1425, 24 h)","MIC (Escherichia coli; MTCC 443, 24 h)",MIC (Staphylococcus aureus [2]),MIC (Klebsiella pneumoniae; [13]),other results
COLISTIN,–,–,–,–,–,–,MIC (Pseudomonas aeruginosa): 1 µg/mL; MIC (Acinetobacter baumannii): 0.5 µg/mL; MIC (Escherichia coli): 1 µg/mL; MIC (Klebsiella pneumoniae): 1 µg/mL
CCCCCCCCCCNC(=O)C[N+](C)(CCO)CCCCCCCCCC[N+](C)(CCO)CC(=O)NCCCCCCCCCC.[Br-].[Br-] (centres undefined),8 µg/mL,18 µg/mL,1 µg/mL,2 µg/mL,0.5 µg/mL,4 µg/mL,–
CCCCCCCCCCCCNC(=O)C[N+](C)(CCO)CCCCCC[N+](C)(CCO)CC(=O)NCCCCCCCCCCCC.[Br-].[Br-] (centres undefined),128 to 256 µg/mL,31 µg/mL,4 µg/mL,8 µg/mL,1 to 2 µg/mL,128 µg/mL,–
CCCCCCCCCCCCNC(=O)C[N+](C)(CCO)CCC[N+](C)(CCO)CC(=O)NCCCCCCCCCCCC.[Br-].[Br-] (centres undefined),64 to 128 µg/mL,37 µg/mL,8 µg/mL,16 µg/mL,2 µg/mL,128 to 256 µg/mL,–
CCCCCCCCCCNC(=O)C[N+](C)(CCO)CCCCCC[N+](C)(CCO)CC(=O)NCCCCCCCCCC.[Br-].[Br-] (centres undefined),4 µg/mL,31 µg/mL,2 µg/mL,1 µg/mL,0.5 µg/mL,2 to 4 µg/mL,–
CCCCCCNC(=O)C[N+](C)(CCO)CCCCCCCC[N+](C)(CCO)CC(=O)NCCCCCC.O=C([O-])C(F)(F)F.O=C([O-])C(F)(F)F (centres undefined),> 256 µg/mL,> 1020 µg/mL,> 256 µg/mL,256 µg/mL,128 µg/mL,> 256 µg/mL,–
CCCCCCCCCCCCNC(=O)C[N+](C)(CCO)CCCCCCCC[N+](C)(CCO)CC(=O)NCCCCCCCCCCCC.[Br-].[Br-] (centres undefined),64 to 128 µg/mL,29 µg/mL,4 µg/mL,32 µg/mL,2 µg/mL,64 µg/mL,–
CN[C@H](CC(C)C)C(=O)N[C@H]1C(=O)N[C@@H](CC(N)=O)C(=O)N[C@H]2C(=O)N[C@H]3C(=O)N[C@H](C(=O)N[C@H](C(=O)O)c4cc(O)cc(O)c4-c4cc3ccc4O)[C@H](O)c3ccc(c(Cl)c3)Oc3cc2cc(c3O[C@@H]2O[C@H](CO)[C@@H](O)[C@H](O)[C@H]2O[C@H]2C[C@](C)(N)[C@H](O)[C@H](C)O2)Oc2ccc(cc2Cl)[C@H]1O [VANCOMYCIN],–,–,–,–,0.5 to 1 µg/mL,–,MIC (Staphylococcus aureus [3]): 512 µg/mL; Activity (Staphylococcus aureus [4]): inactive; inhibition at 32 µg/mL (Staphylococcus aureus [5]): 10%; inhibition at 32 µg/mL (Staphylococcus aureus [6]): 10%; MIC (Staphylococcus aureus [7]): 512 µg/mL; Activity (Staphylococcus aureus [8]): inactive
CCCCCCNC(=O)C[N+](C)(CCO)CCC[N+](C)(CCO)CC(=O)NCCCCCC.O=C([O-])C(F)(F)F.O=C([O-])C(F)(F)F (centres undefined),> 256 µg/mL,> 1020 µg/mL,> 256 µg/mL,> 256 µg/mL,256 µg/mL,> 256 µg/mL,–
CCCCCCCCCCCCNC(=O)C[N+](C)(CCO)CCCCCCCCCC[N+](C)(CCO)CC(=O)NCCCCCCCCCCCC.[Br-].[Br-] (centres undefined),64 to 128 µg/mL,32 µg/mL,8 µg/mL,32 µg/mL,4 µg/mL,64 to 128 µg/mL,–
CCCCCCCCNC(=O)C[N+](C)(CCO)CCCCCCCCCCCC[N+](C)(CCO)CC(=O)NCCCCCCCC.[Br-].[Br-] (centres undefined),4 µg/mL,12 µg/mL,2 µg/mL,0.5 to 1 µg/mL,0.25 µg/mL,2 µg/mL,–
COc1cccc(OC)c1C(=O)N[C@@H]1C(=O)N2[C@@H]1SC(C)(C)[C@@H]2C(=O)O [METHICILLIN],–,–,–,–,> 32 µg/mL,–,MIC (Staphylococcus aureus [9]): > 32 µg/mL; MIC (Staphylococcus aureus [10]): 16 to 32 µg/mL; MIC (Staphylococcus aureus [11]): 16 to 32 µg/mL
CCCCCCCCCCNC(=O)C[N+](C)(CCO)CCCCCCCC[N+](C)(CCO)CC(=O)NCCCCCCCCCC.[Br-].[Br-] (centres undefined),4 µg/mL,25 µg/mL,1 µg/mL,1 µg/mL,0.5 µg/mL,2 µg/mL,–
CCCCCCCCNC(=O)C[N+](C)(CCO)CCCCCCCCCC[N+](C)(CCO)CC(=O)NCCCCCCCC.[Br-].[Br-] (centres undefined),4 µg/mL,28 µg/mL,4 µg/mL,0.5 µg/mL,0.25 to 0.5 µg/mL,4 µg/mL,–
CCCCCCCCCCCCNC(=O)C[N+](C)(CCO)CCCCCCCCCCCC[N+](C)(CCO)CC(=O)NCCCCCCCCCCCC.[Br-].[Br-] (centres undefined),64 µg/mL,22 µg/mL,32 µg/mL,32 µg/mL,2 to 4 µg/mL,128 to 256 µg/mL,–
CCCCCCCCCCNC(=O)C[N+](C)(CCO)CCCCCCCCCCCC[N+](C)(CCO)CC(=O)NCCCCCCCCCC.[Br-].[Br-] (centres undefined),32 µg/mL,16 µg/mL,2 µg/mL,4 µg/mL,2 µg/mL,16 µg/mL,–
CCCCCCNC(=O)C[N+](C)(CCO)CCCCCC[N+](C)(CCO)CC(=O)NCCCCCC.O=C([O-])C(F)(F)F.O=C([O-])C(F)(F)F (centres undefined),> 256 µg/mL,> 1020 µg/mL,> 256 µg/mL,> 256 µg/mL,256 µg/mL,> 256 µg/mL,–
CCCCCCCCNC(=O)C[N+](C)(CCO)CCCCCCCC[N+](C)(CCO)CC(=O)NCCCCCCCC.[Br-].[Br-] (centres undefined),16 µg/mL,61 µg/mL,8 µg/mL,1 to 2 µg/mL,0.5 to 1 µg/mL,8 µg/mL,–
CCCCCCCCCCNC(=O)C[N+](C)(CCO)CCC[N+](C)(CCO)CC(=O)NCCCCCCCCCC.[Br-].[Br-] (centres undefined),2 µg/mL,34 µg/mL,2 µg/mL,1 µg/mL,1 µg/mL,4 µg/mL,–
CCCCCCNC(=O)C[N+](C)(CCO)CCCCCCCCCC[N+](C)(CCO)CC(=O)NCCCCCC.O=C([O-])C(F)(F)F.O=C([O-])C(F)(F)F (centres undefined),256 µg/mL,> 1020 µg/mL,256 µg/mL,8 µg/mL,8 µg/mL,> 256 µg/mL,selectivity ratio [12]: 125
CCCCCCCCNC(=O)C[N+](C)(CCO)CCC[N+](C)(CCO)CC(=O)NCCCCCCCC.[Br-].[Br-] (centres undefined),8 µg/mL,178 µg/mL,32 µg/mL,16 µg/mL,2 µg/mL,32 µg/mL,–
